Measurements from ChEMBL document CHEMBL4339200, “Structure-based Discovery of Phenyl (3-Phenylpyrrolidin-3-yl)sulfones as Selective, Orally Active RORγt Inverse Agonists” (ACS Med Chem Lett, 2019).
Activity calls are given as the source filed them. No cut-off for these calls is given here.

Tests used:
[1] = target: Cytochrome P450 2D6 (Homo sapiens, UniProt P10635); test: Inhibition of CYP2D6 (unknown origin); assay type: ADME
[2] = test system: Mus musculus; test: Inhibition of IL2/IL23-induced IL17A production in po bid dosed C57BL/6 mouse treated 30 mins prior to 24 hrs IL2 challenge followed by IL2/IL23 addition at 0,7 and 23 hrs measured after 7 hrs post last IL2/IL23 challenge; assay type: functional, organism-based
In short: (§1)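 Naive mice were challenged three times with IL-2 plus IL-23 (first at 0 and 7 h) and dosed orally bid at 5, 15 or 50 mg/kg. Serum cytokines were measured 7 h after the final IL-2/IL-23 administration. An anti-IL-23 antibody served as positive control.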

[3] = Protein binding in mouse plasma assessed as unbound fraction; assay type: ADME, cell-free
[4] = target: T1, Nuclear receptor subfamily 1 group I member 2 (Homo sapiens, UniProt O75469); test: Transactivation of PXR in human HepG2 cells; assay type: ADME, cell-based
T1 sequence (O75469 whole entry): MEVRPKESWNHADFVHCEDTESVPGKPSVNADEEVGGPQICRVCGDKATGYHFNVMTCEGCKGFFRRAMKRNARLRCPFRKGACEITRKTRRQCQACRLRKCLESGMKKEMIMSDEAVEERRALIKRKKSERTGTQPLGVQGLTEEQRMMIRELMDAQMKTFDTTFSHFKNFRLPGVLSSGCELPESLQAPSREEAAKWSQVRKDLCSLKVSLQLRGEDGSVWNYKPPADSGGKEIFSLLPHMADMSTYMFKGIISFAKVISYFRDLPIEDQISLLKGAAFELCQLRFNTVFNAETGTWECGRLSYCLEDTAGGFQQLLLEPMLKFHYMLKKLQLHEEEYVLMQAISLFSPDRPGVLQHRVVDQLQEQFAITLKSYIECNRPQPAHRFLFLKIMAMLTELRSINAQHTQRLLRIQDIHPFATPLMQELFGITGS

[5] = target: T2, Cytochrome P450 1A2 (Homo sapiens, UniProt P05177); test: Inhibition of CYP1A2 (unknown origin); assay type: ADME
T2 sequence (P05177 whole entry): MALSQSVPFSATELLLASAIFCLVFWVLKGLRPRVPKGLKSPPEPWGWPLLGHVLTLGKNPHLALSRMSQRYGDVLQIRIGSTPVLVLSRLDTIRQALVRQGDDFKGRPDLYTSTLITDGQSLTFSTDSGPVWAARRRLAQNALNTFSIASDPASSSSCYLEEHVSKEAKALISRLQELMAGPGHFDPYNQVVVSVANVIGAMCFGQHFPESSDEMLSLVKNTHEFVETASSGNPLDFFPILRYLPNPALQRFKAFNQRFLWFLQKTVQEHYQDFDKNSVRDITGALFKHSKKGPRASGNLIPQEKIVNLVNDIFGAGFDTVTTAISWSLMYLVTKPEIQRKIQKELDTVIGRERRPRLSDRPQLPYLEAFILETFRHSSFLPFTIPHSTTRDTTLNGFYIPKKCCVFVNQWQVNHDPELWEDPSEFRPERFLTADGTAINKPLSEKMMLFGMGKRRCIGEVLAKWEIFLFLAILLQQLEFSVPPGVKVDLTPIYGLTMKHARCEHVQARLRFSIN

[6] = Permeability in human Caco2 cells; assay type: ADME, cell-based; conditions: Caco-2, read-out: permeability
In short: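 Caco-2 monolayer permeability, reported as permeation coefficient in nm/s; an efflux ratio was also determined.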

[7] = target: T3, Cytochrome P450 2C8 (Homo sapiens, UniProt P10632); test: Inhibition of CYP2C8 (unknown origin); assay type: ADME
T3 sequence (P10632 whole entry): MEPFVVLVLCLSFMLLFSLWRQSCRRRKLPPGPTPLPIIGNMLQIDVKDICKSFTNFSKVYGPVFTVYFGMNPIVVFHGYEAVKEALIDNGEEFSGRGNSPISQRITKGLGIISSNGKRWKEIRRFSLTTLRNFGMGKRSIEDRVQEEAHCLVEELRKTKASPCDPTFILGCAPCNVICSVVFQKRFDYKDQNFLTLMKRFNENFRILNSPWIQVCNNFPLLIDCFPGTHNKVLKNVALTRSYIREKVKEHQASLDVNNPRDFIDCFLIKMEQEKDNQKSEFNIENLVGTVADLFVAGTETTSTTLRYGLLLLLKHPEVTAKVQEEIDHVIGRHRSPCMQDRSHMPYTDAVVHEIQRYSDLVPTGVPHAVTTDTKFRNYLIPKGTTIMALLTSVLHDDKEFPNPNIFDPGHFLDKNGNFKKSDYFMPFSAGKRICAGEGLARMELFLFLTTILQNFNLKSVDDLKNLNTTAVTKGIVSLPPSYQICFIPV

[8] = test system: Mus musculus; test: Inhibition of IL2/IL23-induced IL17F production in C57BL/6 mouse at 5 mg/kg, po bid treated 30 mins prior to 24 hrs IL2 challenge followed by IL2/IL23 addition at 0,7 and 23 hrs measured after 7 hrs post last IL2/IL23 challenge relative to control; assay type: functional; conditions: C57BL/6, po; in short: as §1
[9] = Cmax in Balb/c mouse at 10 mg/kg, po; assay type: ADME, organism-based; set-up: dose 10 mg/kg, route oral; conditions: in vivo
In short: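 Balb/c mice given a single intravenous dose of 2 mg/kg or an oral dose of 10 mg/kg. Plasma exposure was followed to derive Cmax, Tmax, AUC, t1/2, clearance, Vss and oral bioavailability (F).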

[10] = test system: Mus musculus; test: Inhibition of IL2/IL23-induced GM-CSF production in po bid dosed C57BL/6 mouse treated 30 mins prior to 24 hrs IL2 challenge followed by IL2/IL23 addition at 0,7 and 23 hrs measured after 7 hrs post last IL2/IL23 challenge; assay type: functional, organism-based; in short: as §1
[11] = target: T4, PXR (NR1I2) (Homo sapiens, UniProt O75469); test: Transactivation of PXR in human HepG2 cells relative to rifampicin; assay type: ADME, cell-based; conditions: read-out: %max
T4 sequence (O75469 whole entry): T1 sequence (O75469 whole entry)

[12] = target: T5, Nuclear receptor ROR-beta (Homo sapiens) (UniProt Q92753); test: Inverse agonist activity at GAL4-fused RORbeta LBD (200 to 559 residues) (unknown origin) expressed in human Jurkat cells measured after 18 hrs by native IL17 promoter driven steady-glo luciferase assay; assay type: cell-based
T5 sequence (whole entry): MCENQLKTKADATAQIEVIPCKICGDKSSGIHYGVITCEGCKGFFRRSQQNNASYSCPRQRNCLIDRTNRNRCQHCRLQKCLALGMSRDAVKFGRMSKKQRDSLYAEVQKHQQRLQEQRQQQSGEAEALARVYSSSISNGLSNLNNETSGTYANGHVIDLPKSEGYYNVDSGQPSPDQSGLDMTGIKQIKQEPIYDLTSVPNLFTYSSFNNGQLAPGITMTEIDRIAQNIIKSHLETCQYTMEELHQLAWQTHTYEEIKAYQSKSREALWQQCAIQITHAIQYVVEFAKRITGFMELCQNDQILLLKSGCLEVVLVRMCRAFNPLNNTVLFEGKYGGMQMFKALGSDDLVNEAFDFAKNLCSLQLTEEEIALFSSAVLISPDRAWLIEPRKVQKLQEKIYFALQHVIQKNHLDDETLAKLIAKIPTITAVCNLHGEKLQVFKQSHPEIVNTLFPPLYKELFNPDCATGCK

[13] = Protein binding in human plasma assessed as unbound fraction; assay type: ADME, cell-free

Chain of Cytochrome P450 2D6 (P10635 whole entry): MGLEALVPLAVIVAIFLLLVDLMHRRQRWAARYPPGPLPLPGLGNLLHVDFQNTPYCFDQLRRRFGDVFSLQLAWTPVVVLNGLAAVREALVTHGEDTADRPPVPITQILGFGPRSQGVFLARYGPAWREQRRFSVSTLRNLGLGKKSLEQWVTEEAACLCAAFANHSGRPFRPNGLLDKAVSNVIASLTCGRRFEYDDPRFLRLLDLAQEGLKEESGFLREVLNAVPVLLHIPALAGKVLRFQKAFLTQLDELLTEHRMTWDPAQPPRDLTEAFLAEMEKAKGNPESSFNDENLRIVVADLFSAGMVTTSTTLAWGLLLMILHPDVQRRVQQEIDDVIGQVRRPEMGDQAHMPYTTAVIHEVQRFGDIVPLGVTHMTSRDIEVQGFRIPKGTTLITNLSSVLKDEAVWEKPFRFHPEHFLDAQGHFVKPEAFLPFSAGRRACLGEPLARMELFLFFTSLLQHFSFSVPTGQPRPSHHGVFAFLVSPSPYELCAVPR

O=C(O)[C@H]1CC[C@H](C(=O)N2CC[C@](c3ccc(C(F)(C(F)(F)F)C(F)(F)F)cc3)(S(=O)(=O)c3ccc(F)cc3)C2)CC1
IC50 [1]: > 20 µM
inhibition [2]: Dose-dependent effect
fraction unbound [3]: 0.105
EC50 [4]: > 50 µM
IC50 [5]: > 20 µM
Papp [6]: 12 ×10⁻⁶ cm/s
IC50 [7]: 0.68 µM
inhibition in vivo at 5 mg/kg [8]: 47%
Cmax [9]: 6.6 µM
inhibition [10]: Dose-dependent effect
Emax [11]: 18%
Activity [12]: inactive
fraction unbound [13]: 0.037
